Data published in ChEMBL document CHEMBL4004866, “6-Benzylidene-2-[4-(pyridin-3-ylcarboxy)benzylidene]cyclohexanones: A novel cluster of tumour-selective cytotoxins” (Bioorg Med Chem Lett, 2017).
Activity calls are given as the source filed them. The calls are words filed in the database; no cut-off is given here.

Assays:
[1] = Cytotoxicity against human Molt4/C8 cells assessed as growth inhibition after 72 hrs by coulter counter method; format: functional, cell-based; conditions: Molt4/C8, 72 h
L1210 = experiment: Cytotoxicity against mouse L1210 cells assessed as growth inhibition after 48 hrs by coulter counter method; format: functional, cell-based; conditions: L1210, 48 h
CCRF-CEM = experiment: Cytotoxicity against human CEM cells assessed as growth inhibition after 72 hrs by coulter counter method; format: functional, cell-based
HSC-2 [2] = experiment: Cell cycle arrest in human HSC2 cells assessed as accumulation at S phase at 7 uM after 24 hrs by propidium iodide staining-based method (reference value: 13%); format: functional
HSC-2 [3] = experiment: Cytotoxicity against human HSC2 cells after 48 hrs by MTT assay; format: functional; conditions: HSC-2, 48 h
[4] = Selectivity index, ratio of CC50 for HGF to CC50 for human HSC3 cells; conditions: pooled result: one value given for 3 cell lines, strains, targets or settings
[5] = Selectivity index, ratio of CC50 for HGF to CC50 for human HL60 cells; conditions: pooled result: one value given for 3 cell lines, strains, targets or settings
HL-60 = experiment: Cytotoxicity against human HL60 cells after 48 hrs by MTT assay; format: functional; conditions: HL-60, 48 h
Rattus norvegicus [6] = experiment: Toxicity in rat assessed as overt toxicity at 50 mg/kg, po after 0.25 to 4 hrs; format: organism-based; conditions: in vivo
Method in brief: (§1)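 Rats received a single oral dose and were examined for overt toxicity at 0.25, 0.5, 1, 2 and 4 h.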

HSC-3 [7] = experiment: Cytotoxicity against human HSC3 cells after 48 hrs by MTT assay; format: functional; conditions: HSC-3, 48 h
[8] = Chemical stability in deuterium oxide/deuterated dimethylsulfoxide after 48 hrs by 1H NMR method; format: physicochemical
Method in brief: (§2)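 Compound solutions were incubated for 48 h at 37 °C, the same time and temperature as the in vitro assays, and checked for hydrolysis to the corresponding phenol.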

Mus musculus [9] = experiment: Toxicity in mouse assessed as mortality at 30 to 300 mg/kg, ip after 0.5 to 4 hrs; format: organism-based; conditions: in vivo
Method in brief: (§3)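 Mice were given compound intraperitoneally at 30, 100 and 300 mg/kg. Animals were checked for survival and neurological deficit at 0.5 and 4 h after dosing.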

[10] = Chemical stability in pH 7.4 buffer/dimethylsulfoxide after 48 hrs by 1H NMR method; format: physicochemical; conditions: pH 7.4, 48 h; method in brief: as §2
[11] = Cytotoxicity against HGF after 48 hrs by MTT assay; format: cell-based; conditions: human, HGF cells
Method in brief: (§4)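 Nonmalignant human cells were exposed to compounds for 48 h at 37 °C. CC50 was taken as the concentration cytotoxic to 50% of cells.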

Mus musculus [12] = experiment: Neurotoxicity in mouse at 300 mg/kg, ip after 4 hrs; format: toxicity, organism-based; conditions: in vivo
Method in brief: (§5)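 Mice received intraperitoneal doses of 30, 100 and 300 mg/kg. Animals were scored for survival and neurological deficit at 0.5 and 4 h after dosing.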

[13] = Selectivity index, ratio of CC50 for human HPC to CC50 for human HSC4 cells
HSC-2 [14] = experiment: Induction of apoptosis in human HSC2 cells assessed as PARP1 cleavage at 7 uM after 24 hrs by chemiluminescence method; format: functional, cell-based
Mus musculus [15] = experiment: Neurotoxicity in mouse at 300 mg/kg, ip after 0.5 hrs; format: toxicity, organism-based; conditions: in vivo; method in brief: as §5
[16] = Selectivity index, ratio of CC50 for HGF to CC50 for human HSC4 cells
Serum = experiment: Drug metabolism in rat serum/dimethylsulfoxide assessed as 6-benzylidene-2-(4-hydroxybenzylidene)cyclohexanone formation after 48 hrs by 1H NMR method; format: ADME, cell-free; method in brief: as §2
HSC-3 [17] = experiment: Induction of apoptosis in human HSC3 cells assessed as PARP1 cleavage at 7 uM after 24 hrs by chemiluminescence method; format: functional, cell-based
[18] = Cytotoxicity against HPLF after 48 hrs by MTT assay; format: cell-based; conditions: human, HPLF cells; method in brief: as §4
HSC-2 [19] = experiment: Cell cycle arrest in human HSC2 cells assessed as accumulation at G0/G1 phase at 7 uM after 24 hrs by propidium iodide staining-based method (reference value: 73%); format: functional
[20] = Selectivity index, ratio of CC50 for HGF to CC50 for human HSC2 cells; conditions: pooled result: one value given for 3 cell lines, strains, targets or settings
[21] = Selectivity index, ratio of CC50 for HPLF to CC50 for human HSC4 cells
HSC-2 [22] = experiment: Cell cycle arrest in human HSC2 cells assessed as accumulation at G2/M phase at 7 uM after 24 hrs by propidium iodide staining-based method (reference value: 11%); format: functional
HSC-4 = experiment: Cytotoxicity against human HSC4 cells after 48 hrs by MTT assay; format: functional; conditions: HSC-4, 48 h
[23] = Cytotoxicity against human HPC after 48 hrs by MTT assay; format: cell-based; conditions: HPC cells; method in brief: as §4
[24] = Toxicity in ip dosed mouse; format: organism-based; conditions: in vivo; method in brief: as §3
Rattus norvegicus [25] = experiment: Toxicity in rat assessed as overt toxicity at 30 mg/kg, po after 0.25 to 4 hrs; format: organism-based; conditions: in vivo; method in brief: as §1

SMILES | IC50 [1] [µM] | IC50 (L1210) [µM] | IC50 (CCRF-CEM) [µM] | CC50 (HSC-2 [3]) [µM] | Selectivity Index [4] | Selectivity Index [5] | CC50 (HL-60) [µM] | CC50 (HSC-3 [7]) [µM] | Activity (Mus musculus [9]) | CC50 at 48 h [11] [µM] | Selectivity Index [13] | Selectivity Index [16] | CC50 at 48 h [18] [µM] | Selectivity Index [20] | Selectivity Index [21] | CC50 (HSC-4) [µM] | CC50 at 48 h [23] [µM] | further results
COc1ccc(/C=C2\CCC/C(=C\c3ccc(O)cc3)C2=O)cc1 | 4.18 | 6.85 | 5.68 | – | – | – | – | – | – | – | – | – | – | – | – | – | – | –
O=C1/C(=C/c2ccccc2)CCC/C1=C\c1ccc(OC(=O)c2cccnc2)cc1 | 1.62 | 8.71 | 7.3 | 12.5 | 5.99 | 70.7 | 1.5 | 17.7 | Non-Toxic | 116 | 6.67 | 6.67 | 60 | 8.48 | 6.67 | 15.9 | 142 | Activity (HSC-2 [2]): 9.7%; Activity (Rattus norvegicus [6]): Non-Toxic; Stability [8]: Stable; Stability [10]: Stable; Activity (Mus musculus [12]): Non-Toxic; Activity (HSC-2 [14]): Active; Activity (Mus musculus [15]): Toxic; Drug metabolism (Serum): Metabolite_Notdetected; Activity (HSC-3 [17]): inactive; Activity (HSC-2 [19]): 86%; Activity (HSC-2 [22]): 1.5%
O=C1/C(=C/c2ccccc2)CCC/C1=C\c1ccc(OC(=O)c2ccccc2)cc1 | 10.4 | 46.7 | 40.4 | – | – | – | – | – | Non-Toxic | – | – | – | – | – | – | – | – | –
N[C@@H](Cc1ccc(N(CCCl)CCCl)cc1)C(=O)O [MELPHALAN] | – | – | – | 12 | 1.46 | 75.6 | 0.89 | 46 | – | 73 | 1.46 | 1.46 | 92 | 5.61 | 1.46 | 46 | 37 | LD50 [24]: 21.7 mg/kg
O=C1/C(=C/c2ccc(OC(=O)c3cccnc3)cc2)CCC/C1=C\c1ccc([N+](=O)[O-])cc1 | 38.1 | 61.1 | 48.1 | 112 | 1 | 1 | > 200 | > 200 | Non-Toxic | > 200 | 1 | 1 | > 200 | >1.79 | 1 | > 200 | > 200 | –
Cc1ccc(/C=C2\CCC/C(=C\c3ccc(O)cc3)C2=O)cc1 | 5.22 | 7.41 | 4.31 | – | – | – | – | – | – | – | – | – | – | – | – | – | – | –
O=C(O)c1cccnc1 [NIACIN] | > 500 | > 500 | > 500 | > 200 | 1 | 1 | > 200 | > 200 | – | > 200 | 1 | 1 | > 200 | 1 | 1 | > 200 | > 200 | –
O=C1/C(=C/c2ccc(Cl)cc2)CCC/C1=C\c1ccc(OC(=O)c2cccnc2)cc1 | 7.89 | 29.6 | 17.4 | 30.5 | 5.16 | 16.6 | 10.5 | 33.7 | Non-Toxic | 190 | 4.67 | 4.67 | 154 | 5.71 | 4.67 | 37.3 | 179 | –
O=C1/C(=C/c2ccc(O)cc2)CCC/C1=C\c1ccc(O)cc1 | 5.52 | 13.5 | 6.84 | – | – | – | – | – | – | – | – | – | – | – | – | – | – | –
O=C1/C(=C/c2ccc(OC(=O)c3cccnc3)cc2)CCC/C1=C\c1ccc(OC(=O)c2cccnc2)cc1 | 22.6 | 213 | 169 | – | – | – | – | – | Non-Toxic | – | – | – | – | – | – | – | – | –
Cc1ccc(/C=C2\CCC/C(=C\c3ccc(OC(=O)c4cccnc4)cc3)C2=O)cc1 | 2.88 | 12.8 | 9.49 | 90.3 | >1.86 | >95.8 | 1.9 | 98 | Non-Toxic | 184 | >1.93 | >1.93 | 163 | >2.02 | >1.93 | 94.3 | > 200 | Activity (Rattus norvegicus [25]): Non-Toxic
COc1ccc(/C=C2\CCC/C(=C\c3ccc(OC(=O)c4cccnc4)cc3)C2=O)cc1 | 1.19 | 7.63 | 9.85 | 30.3 | >12.5 | >87 | 2.3 | 16 | Non-Toxic | > 200 | >8.81 | >8.81 | > 200 | >6.6 | >8.81 | 22.7 | > 200 | –
O=C1/C(=C/c2ccc(O)cc2)CCC/C1=C\c1ccc(Cl)cc1 | 4.9 | 6.44 | 2.69 | – | – | – | – | – | – | – | – | – | – | – | – | – | – | –
Cc1ccc(/C=C2\CCC/C(=C\c3ccc(OC(=O)c4ccccc4)cc3)C2=O)cc1 | 5.7 | 37.9 | 10.6 | – | – | – | – | – | Non-Toxic | – | – | – | – | – | – | – | – | –
O=C1/C(=C/c2ccccc2)CCC/C1=C\c1ccc(O)cc1 | 5.17 | 7.32 | 5.82 | – | – | – | – | – | – | – | – | – | – | – | – | – | – | –
